According to ChEMBL document CHEMBL1122279, “Importance of C-6 chirality in conferring irreversible opioid antagonism to naltrexone-derived affinity labels” (J Med Chem, 1983):

Columns and labels:
Cavia porcellus [1] = species: Cavia porcellus; assay: Irreversible antagonism to ethylketazocine (EK) was evaluated after 30 min incubation of GPI with the compound at 20 nM conc.; format: functional
Procedure, shortened: (§1)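 Guinea pig ileal longitudinal muscle was incubated with compound at the stated concentrations for 30 min, then washed 20 times. […] Result is the agonist IC50 after treatment divided by the control agonist IC50 in the same preparation.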

Cavia porcellus [2] = species: Cavia porcellus; assay: Irreversible antagonism to ethylketazocine (EK) was evaluated after 30 min incubation of GPI with the compound at 500 nM conc.; format: functional; procedure, shortened: as §1
Cavia porcellus [3] = species: Cavia porcellus; assay: Irreversible antagonism to morphine was evaluated after 30 min incubation of GPI with the compound at 200 nM conc.; format: functional; procedure, shortened: as §1
Cavia porcellus [4] = species: Cavia porcellus; assay: Irreversible antagonism to morphine was evaluated after 30 min incubation of GPI with the compound at 20 nM conc.; format: functional; procedure, shortened: as §1
Cavia porcellus [5] = species: Cavia porcellus; assay: Irreversible antagonism to morphine was evaluated after 30 min incubation of GPI with the compound at 500 nM conc.; format: functional; procedure, shortened: as §1
Cavia porcellus [6] = species: Cavia porcellus; assay: Irreversible antagonism to nalorphine was evaluated after 30 min incubation of GPI with the compound at 200 nM conc.; format: functional; procedure, shortened: as §1
Cavia porcellus [7] = species: Cavia porcellus; assay: Agonistic potency on the guinea pig ileal longitudinal muscle (GPI) relative to morphine.; format: functional, Muscle tissue
Procedure, shortened: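 Isolated guinea pig ileal longitudinal muscle was prepared by the Rang method. […] Only inhibition of contraction greater than 80% was counted.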

Mus musculus [8] = species: Mus musculus; assay: Antagonist potency relative to DADLE at 20 nM concentration; format: functional
Procedure, shortened: (§2)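 Mouse vas deferens (Henderson method) was pretreated with compound for 30 min, then washed 20 times. […] Result is the agonist IC50 after treatment divided by the control IC50 in the same tissue. Where the agonist fell short of a full (>70%) response, an IC30 ratio was estimated from the plotted curves.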

Mus musculus [9] = species: Mus musculus; assay: Antagonist potency relative to DADLE at 200 nM concentration; format: functional; procedure, shortened: as §2
Mus musculus [10] = species: Mus musculus; assay: Antagonist potency relative to morphine at 20 nM concentration; format: functional; procedure, shortened: as §2
Mus musculus [11] = species: Mus musculus; assay: Antagonist potency relative to morphine at 200 nM concentration; format: functional; procedure, shortened: as §2
Mus musculus [12] = species: Mus musculus; assay: (§3) Agonist activity measured on mouse vas deferens (MVD); format: functional
Mus musculus [13] = species: Mus musculus; assay: Percent of maximum inhibition of contraction of mouse vas deferens (MVD); format: functional
Cavia porcellus [14] = species: Cavia porcellus; assay: Irreversible antagonism to nalorphine was evaluated after 30 min incubation of GPI with the compound at 20 nM conc.; format: functional; procedure, shortened: as §1
Cavia porcellus [15] = species: Cavia porcellus; assay: Irreversible antagonism to ethylketazocine (EK) was evaluated after 30 min incubation of GPI with the compound at 1000 nM conc.; format: functional; procedure, shortened: as §1
Cavia porcellus [16] = species: Cavia porcellus; assay: Irreversible antagonism to ethylketazocine (EK) was evaluated after 30 min incubation of GPI with the compound at 200 nM conc.; format: functional; procedure, shortened: as §1
Cavia porcellus [17] = species: Cavia porcellus; assay: Irreversible antagonism to morphine was evaluated after 30 min incubation of GPI with the compound at 1000 nM conc.; format: functional; procedure, shortened: as §1
Mus musculus [18] = species: Mus musculus; assay: Antagonist potency relative to DADLE at 100 nM concentration; format: functional; procedure, shortened: as §2
Mus musculus [19] = species: Mus musculus; assay: Antagonist potency relative to morphine at 100 nM concentration; format: functional; procedure, shortened: as §2
Cavia porcellus [20] = species: Cavia porcellus; assay: Agonistic activity on the guinea pig ileal longitudinal muscle (GPI) relative to morphine at a dose of 1 uM; format: functional, Muscle tissue
Mus musculus [21] = species: Mus musculus; assay: as §3; format: functional, organism-based
Cavia porcellus [22] = species: Cavia porcellus; assay: Irreversible antagonistic potency in guinea pig ileal longitudinal muscle (GPI); format: functional; settings: Muscle tissue
Mus musculus [23] = species: Mus musculus; assay: Irreversible antagonistic potency in mouse vas deferens (MVD); format: functional
Procedure, shortened: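 Mouse vas deferens (Henderson method) was pretreated with compound for 30 min, then washed 20 times. Where the agonist fell short of a full (>70%) response, an IC30 ratio was estimated from the plotted curves.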

Compound	IC50 ratio (Cavia porcellus [3])	IC50 ratio (Cavia porcellus [4])	IC50 ratio (Cavia porcellus [6])	IC50 ratio (Cavia porcellus [7])	IC50 ratio (Mus musculus [9])	IC50 ratio (Mus musculus [11])	IC50 ratio (Cavia porcellus [14])	other results
Oc1ccc2c3c1O[C@H]1[C@@H](N=C=S)CC[C@@]4(O)C(C2)N(CC2CC2)CCC314 (stereo partly specified)	2.4	2.1	1.2	9.6	6.6	10.7		IC50 ratio (Cavia porcellus [1]): 0.8; IC50 ratio (Cavia porcellus [2]): 1.4; IC50 ratio (Cavia porcellus [5]): 2.3; IC50 ratio (Mus musculus [8]): 1.2; IC50 ratio (Mus musculus [10]): 3.1; IC30 (Mus musculus [12]): 100 nM; max inhibition (Mus musculus [13]): 45%
COC(=O)/C=C\C(=O)N[C@@H]1CC[C@@]2(O)C3Cc4ccc(O)c5c4C2(CCN3CC2CC2)[C@H]1O5 (stereo partly specified)	0.63	1.5	0.6	1.1			1	
COC(=O)/C=C/C(=O)N[C@@H]1CC[C@@]2(O)[C@H]3Cc4ccc(O)c5c4[C@@]2(CCN3CC2CC2)[C@H]1O5		6		5	1.1	10.6		IC50 ratio (Cavia porcellus [15]): 1.3; IC50 ratio (Cavia porcellus [16]): 1.2; IC50 ratio (Cavia porcellus [1]): 1; IC50 ratio (Cavia porcellus [17]): 18.8; IC50 ratio (Mus musculus [18]): 1.8; IC50 ratio (Mus musculus [19]): 3.9
O=C(CI)N[C@@H]1CCC2(O)C3Cc4ccc(O)c5c4C2(CCN3CC2CC2)[C@H]1O5 (stereo partly specified)	2.1	2.4	1.2		1.8	20	1.2	max inhibition (Cavia porcellus [20]): 55%; IC50 ratio (Cavia porcellus [15]): 0.7; IC50 (Mus musculus [21]): > 1000 nM
O=C(CI)N[C@H]1CCC2(O)C3Cc4ccc(O)c5c4C2(CCN3CC2CC2)[C@H]1O5 (stereo partly specified)	1.1	0.97	0.87	0.49	1.2	2.5	1.2	IC30 (Mus musculus [12]): 200 nM; max inhibition (Mus musculus [13]): 60%
COC(=O)/C=C/C(=O)N[C@H]1CC[C@@]2(O)[C@H]3Cc4ccc(O)c5c4[C@@]2(CCN3CC2CC2)[C@H]1O5	0.87	1.2		7.3	0.37	0.52	0.92	IC50 ratio (Cavia porcellus [16]): 0.86; IC30 (Mus musculus [12]): 80 nM; max inhibition (Mus musculus [13]): 60%
COC(=O)/C=C\C(=O)N[C@H]1CC[C@@]2(O)C3Cc4ccc(O)c5c4C2(CCN3CC2CC2)[C@H]1O5 (stereo partly specified)	1.1	0.95	0.98	0.8			0.49	
C=CCN1CC[C@]23c4c5ccc(O)c4O[C@H]2[C@@H](O)C=C[C@H]3[C@H]1C5 [NALORPHINE]								IC50 (Cavia porcellus [22]): 51.3 nM
C=CC(=O)N[C@@H]1CCC2(O)C3Cc4ccc(O)c5c4C2(CCN3CC2CC2)[C@H]1O5 (stereo partly specified)	4.2	1.9	1.4				1.1	max inhibition (Cavia porcellus [20]): 40%; IC50 ratio (Cavia porcellus [15]): 1.5; IC50 ratio (Cavia porcellus [17]): 2.9
CC(C)C[C@@H](NC(=O)[C@H](Cc1ccccc1)NC(=O)CNC(=O)[C@@H](C)NC(=O)[C@@H](N)Cc1ccc(O)cc1)C(=O)O [DADLE]								IC50 (Mus musculus [23]): 0.357 nM
Oc1ccc2c3c1O[C@H]1[C@H](N=C=S)CC[C@@]4(O)C(C2)N(CC2CC2)CCC314 (stereo partly specified)	14.9	6.9	1.4	1.9	6.9	120	1.5	IC50 ratio (Mus musculus [8]): 1.8; IC50 ratio (Mus musculus [10]): 13.8; IC30 (Mus musculus [12]): 100 nM; max inhibition (Mus musculus [13]): 43%
CCC(=O)N[C@@H]1CCC2(O)C3Cc4ccc(O)c5c4C2(CCN3CC2CC2)[C@H]1O5 (stereo partly specified)	1.5	1.3	0.85	0.81			1	
C=CC(=O)N[C@H]1CCC2(O)C3Cc4ccc(O)c5c4C2(CCN3CC2CC2)[C@H]1O5 (stereo partly specified)	1.2	1.2	0.8	1.5			0.78	
CCC(=O)N[C@H]1CCC2(O)C3Cc4ccc(O)c5c4C2(CCN3CC2CC2)[C@H]1O5 (stereo partly specified)	1	1.1	0.9	2.9			0.7	
CCOc1ccc2c(c1)C1(C)CCN(CC3CC3)C(C2=O)C1C (stereo unspecified) [ETHYLKETAZOCINE]								IC50 (Cavia porcellus [22]): 0.973 nM
